The source made the active and inactive calls. No cut-off for these calls is given here.
Legend:
[1] = biological target: T1, Androgen receptor (Homo sapiens) (UniProt P10275); test: Agonist activity at wild type AR expressed in […] SC cells assessed as effect on cell proliferation by WST-8 assay; format: cell-based
T1 sequence (whole entry): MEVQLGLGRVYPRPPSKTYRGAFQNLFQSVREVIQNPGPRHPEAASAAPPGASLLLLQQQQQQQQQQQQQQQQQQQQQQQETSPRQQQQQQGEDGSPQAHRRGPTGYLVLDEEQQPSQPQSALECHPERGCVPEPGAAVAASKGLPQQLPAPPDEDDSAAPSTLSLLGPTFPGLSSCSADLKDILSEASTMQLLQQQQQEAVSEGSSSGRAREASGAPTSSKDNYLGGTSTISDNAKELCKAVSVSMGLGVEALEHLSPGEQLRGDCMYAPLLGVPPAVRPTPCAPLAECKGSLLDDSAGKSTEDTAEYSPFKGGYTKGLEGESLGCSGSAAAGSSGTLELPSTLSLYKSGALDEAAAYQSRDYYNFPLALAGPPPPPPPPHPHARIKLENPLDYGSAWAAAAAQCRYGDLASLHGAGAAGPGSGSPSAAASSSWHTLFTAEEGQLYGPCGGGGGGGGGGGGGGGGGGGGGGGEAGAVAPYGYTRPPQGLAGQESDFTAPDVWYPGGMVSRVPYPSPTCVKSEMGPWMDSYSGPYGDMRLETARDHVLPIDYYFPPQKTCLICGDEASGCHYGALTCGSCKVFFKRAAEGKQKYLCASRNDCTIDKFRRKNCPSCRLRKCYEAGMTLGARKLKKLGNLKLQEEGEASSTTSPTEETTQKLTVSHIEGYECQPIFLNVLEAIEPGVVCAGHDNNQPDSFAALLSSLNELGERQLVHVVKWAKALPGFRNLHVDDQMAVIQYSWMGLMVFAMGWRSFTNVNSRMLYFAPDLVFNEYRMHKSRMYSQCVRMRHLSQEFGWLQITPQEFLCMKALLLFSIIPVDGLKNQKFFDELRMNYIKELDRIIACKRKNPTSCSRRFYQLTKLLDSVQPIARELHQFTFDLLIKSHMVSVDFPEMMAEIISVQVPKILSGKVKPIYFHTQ

PC-3 = test: Cytotoxicity against androgen-independent human PC3 cells assessed as inhibition of cell proliferation after 3 days by WST-8 assay; format: functional, cell-based
Androgen receptor = biological target: T2, Androgen receptor (Homo sapiens, UniProt P10275); test: Displacement of [3H]-DHT from human GST fused AR-LBD (627 to 919 amino acids) transfected in Escherichia coli HB 101 after 15 hrs by liquid scintillation counting assay
T2 sequence (P10275 whole entry): T1 sequence (whole entry)
Procedure, shortened: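 Crude sonicated lysate in TEGDM was diluted to 0.3-0.5 mg/mL protein. Incubation was in the dark at 4°C for 15 h with 4 nM [3H]-DHT and 1 µM triamcinolone acetonide (final). Free ligand was removed with dextran/γ-globulin-coated charcoal, and the supernatant counted by liquid scintillation; ≥duplicate.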

| Compound | Activity [1] | inhibition (PC-3) | IC50 (Androgen receptor) |
| --- | --- | --- | --- |
| O=[N+]([O-])c1ccc(Cc2nnc(O)c3ccccc23)cc1 | inactive | – | – |
| CCNc1ccc(Cc2n[nH]c(=O)c3ccccc23)cc1 | inactive | – | – |
| Nc1ccccc1Cc1n[nH]c(=O)c2ccccc12 | inactive | inactive | 45.2 µM |
| Cc1ccccc1Cc1n[nH]c(=O)c2ccccc12 | inactive | – | – |
| CN(C)c1ccccc1Cc1n[nH]c(=O)c2ccccc12 | inactive | – | – |
| CC(=O)Nc1ccc(Cc2n[nH]c(=O)c3ccccc23)cc1 | inactive | – | – |
| CS(=O)(=O)Nc1ccc(Cc2n[nH]c(=O)c3ccccc23)cc1 | inactive | – | – |
| CCN(CC)c1ccc(Cc2n[nH]c(=O)c3ccccc23)cc1 | inactive | – | – |
| CC(=O)Nc1ccccc1Cc1n[nH]c(=O)c2ccccc12 | inactive | – | – |
| Nc1ccc(Cc2n[nH]c(=O)c3ccccc23)cc1 | inactive | – | – |
| CCN(CC)c1ccccc1Cc1n[nH]c(=O)c2ccccc12 | inactive | – | – |
| O=C(Nc1ccccc1Cc1n[nH]c(=O)c2ccccc12)C(F)(F)F | inactive | – | – |
| O=c1[nH]nc(Cc2ccccc2[N+](=O)[O-])c2ccccc12 | inactive | inactive | > 100 µM |
| COc1ccccc1Cc1n[nH]c(=O)c2ccccc12 | inactive | – | – |
| O=c1[nH]nc(Cc2ccccc2C(F)(F)F)c2ccccc12 | inactive | – | – |
| Cc1cccc(C)c1Cc1n[nH]c(=O)c2ccccc12 | inactive | inactive | 84.3 µM |
| Oc1nnc(Cc2ccccc2Cl)c2ccccc12 | inactive | inactive | 85.4 µM |
| O=c1[nH]nc(Cc2c(Cl)cccc2Cl)c2ccccc12 | inactive | inactive | 10.9 µM |
| CNc1ccc(Cc2n[nH]c(=O)c3ccccc23)cc1 | inactive | – | – |
| O=C(O)c1ccccc1Cc1n[nH]c(=O)c2ccccc12 | inactive | – | – |
| O=c1[nH]nc(Cc2c(Cl)ccc(Cl)c2Cl)c2ccccc12 | inactive | inactive | 56.7 µM |
| O=c1[nH]nc(Cc2ccccc2F)c2ccccc12 | inactive | – | – |
| CS(=O)(=O)Nc1ccccc1Cc1n[nH]c(=O)c2ccccc12 | inactive | – | – |
| O=c1[nH]nc(Cc2ccccc2)c2ccccc12 | inactive | – | – |
| CN(C)c1ccc(Cc2n[nH]c(=O)c3ccccc23)cc1 | inactive | – | – |
| O=C(Nc1ccc(Cc2n[nH]c(=O)c3ccccc23)cc1)C(F)(F)F | inactive | – | – |
| CCNc1ccccc1Cc1n[nH]c(=O)c2ccccc12 | inactive | – | – |
| CC(C)(O)C(=O)Nc1ccc([N+](=O)[O-])c(C(F)(F)F)c1 | inactive | – | – |
| O=c1[nH]nc(Cc2c(F)cccc2F)c2ccccc12 | inactive | – | – |
| CNc1ccccc1Cc1n[nH]c(=O)c2ccccc12 | inactive | – | – |

Source: ChEMBL document CHEMBL3621051, “Design and synthesis of 4-benzyl-1-(2H)-phthalazinone derivatives as novel androgen receptor antagonists” (Eur J Med Chem, 2015)
